Read-outs that look alike come from different tables or passages of the source.
Experiments:
[1] = tested on: KB (epidermoid carcinoma) cell line; test: MTT cytotoxicity assay, KB cells; format: cell-based, human; conditions: read-out: IC50, KB
[2] = tested on: A549 (non-small lung cancer) cell line; test: MTT cytotoxicity assay, A549 cells; format: cell-based, human; conditions: read-out: IC50, A549
[3] = tested on: HepG2 (hepatoma carcinoma) cell line; test: MTT cytotoxicity assay, HepG2 cells; format: cell-based, human; conditions: read-out: IC50, HepG2
[4] = tested on: MCF7 (breast cancer) cell line; test: MTT cytotoxicity assay, MCF7 cells; format: cell-based, human; conditions: read-out: IC50, MCF7
[5] = tested on: Hek-293 human embryonic kidney cells; test: MTT cytotoxicity assay, Hek-293 cells; format: cell-based; conditions: for IC50: read-out: IC50, Hek-293; for fold lower cytotoxicity against Hek-293 cells than to A549: Hek-293 vs A549
A549 cells [6] = test: Annexin-V FITC and PI flow cytometry assay for apoptosis; format: cell-based, human; conditions: 48 hours
Procedure, shortened: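 A549 cells seeded at 5×10^5 per 25 cm² flask, treated 48 h with test compound (0.45, 0.9, 1.8 μM), DMSO 1% vehicle or camptothecin 2 μM. Harvested, washed in cold PBS, resuspended in binding buffer, stained with annexin V plus PI (1 mg mL⁻¹ stock), 15 min at 37 °C, diluted in binding buffer, analysed by flow cytometry. Quadrants: live, early apoptotic, late apoptotic, necrotic.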

A549 cells [7] = test: Cell cycle analysis by PI flow cytometry; format: cell-based, human; conditions: 24 hours
Procedure, shortened: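 A549 cells seeded at 3×10^5 per 25 cm² flask; exposed 24 h to test compound (0.45, 0.9, 1.8 μM) or DMSO 0.5%. Cells washed twice in PBS, fixed in ice-cold 70% ethanol at –20 °C for 2 h, pelleted, treated with RNase A (2.5 mg mL⁻¹) 15 min at 37 °C, stained 30 min with PI (1 mg mL⁻¹ stock), then flow cytometry for phase distribution.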

Molecule: 4′,6′-Dimethyl-3H-spiro[benzo[g]furo[3,4-b]quinoline-11,3′-indoline]-1,2′,5,10(4H)-tetraone [Compound 7g]
- IC50 ([1]; MTT, 3 days incubation): 4.85 ± 0.41 µM
- IC50 ([2]; MTT, 3 days incubation): 1.67 ± 0.17 µM
- IC50 ([3]; MTT, 3 days incubation): 6.74 ± 0.68 µM
- IC50 ([4]; MTT, 3 days incubation): 2.62 ± 0.22 µM
- IC50 ([5]; MTT, 3 days incubation): 7.27 ± 0.78 µM

Molecule: CC[C@@]1(O)C(=O)OCc2c1cc1n(c2=O)Cc2cc3ccccc3nc2-1 [Camptothecin, reference compound]
- % early apoptosis cells (Q2-4) (A549 cells [6]; A549, 2 μM): 30.71%
- % late apoptosis cells (Q2-2) (A549 cells [6]; A549, 2 μM): 11.05%
- % necrotic cells (Q2-1) (A549 cells [6]; A549, 2 μM): 1.99%
- % total apoptosis cells (A549 cells [6]; A549, 2 μM): 41.76%

Molecule: O=C1OCC2=C1C1(C(=O)Nc3ccccc31)C1=C(N2)C(=O)c2ccccc2C1=O (stereo not drawn) [Compound 7a, 3H-Spiro[benzo[g]furo[3,4-b]quinoline-11,3′-indoline]-1,2′,5,10(4H)-tetraone]
- IC50 ([1]; Homo sapiens, KB, 72 h): 5.33 ± 0.62 µM
- IC50 ([2]; Homo sapiens, A549, 72 h): 1.98 ± 0.16 µM
- IC50 ([3]; Homo sapiens, HepG2, 72 h): 5.33 ± 0.62 µM
- IC50 ([4]; Homo sapiens, MCF7, 72 h): 1.95 ± 0.21 µM
- IC50 ([5]; Homo sapiens, HEK293, 72 h): 4.89 ± 0.44 µM

Molecule: O=C1OCC2=C1C1(C(=O)Nc3ccc(Cl)cc31)C1=C(N2)C(=O)c2ccccc2C1=O (stereo not drawn) [Compound 7b, 5′-Chloro-3H-spiro[benzo[g]furo[3,4-b]quinoline-11,3′-indoline]-1,2′,5,10(4H)-tetraone]
- IC50 ([1]; Homo sapiens, KB, 72 h): 3.15 ± 0.21 µM
- IC50 ([2]; Homo sapiens, A549, 72 h): 1.41 ± 0.12 µM
- IC50 ([3]; Homo sapiens, HepG2, 72 h): 2.32 ± 0.31 µM
- IC50 ([4]; Homo sapiens, MCF7, 72 h): 4.2 ± 0.5 µM
- IC50 ([5]; Homo sapiens, HEK293, 72 h): 3.32 ± 0.33 µM

Molecule: Cc1ccc2c(c1)C1(C(=O)N2)C2=C(COC2=O)NC2=C1C(=O)c1ccccc1C2=O (stereo not drawn) [Compound 7c, 5′-Methyl-3H-spiro[benzo[g]furo[3,4-b]quinoline-11,3′-indoline]-1,2′,5,10(4H)-tetraone]
- IC50 ([1]; Homo sapiens, KB, 72 h): 3.46 ± 0.33 µM
- IC50 ([2]; Homo sapiens, A549, 72 h): 1.91 ± 0.2 µM
- IC50 ([3]; Homo sapiens, HepG2, 72 h): 4.02 ± 0.45 µM
- IC50 ([4]; Homo sapiens, MCF7, 72 h): 4.17 ± 0.48 µM
- IC50 ([5]; Homo sapiens, HEK293, 72 h): 3.89 ± 0.4 µM

Molecule: O=C1OCC2=C1C1(C(=O)Nc3ccc(Br)cc31)C1=C(N2)C(=O)c2ccccc2C1=O (stereo not drawn) [Compound 7d, 5′-Bromo-3H-spiro[benzo[g]furo[3,4-b]quinoline-11,3′-indoline]-1,2′,5,10(4H)-tetraone]
- IC50 ([1]; Homo sapiens, KB, 72 h): 4.75 ± 0.41 µM
- IC50 ([2]; Homo sapiens, A549, 72 h): 1.62 ± 0.17 µM
- IC50 ([3]; Homo sapiens, HepG2, 72 h): 4.34 ± 0.41 µM
- IC50 ([4]; Homo sapiens, MCF7, 72 h): 2.07 ± 0.26 µM
- IC50 ([5]; Homo sapiens, HEK293, 72 h): 3.52 ± 0.37 µM

Molecule: O=C1OCC2=C1C1(C(=O)Nc3c(Br)cc(Br)cc31)C1=C(N2)C(=O)c2ccccc2C1=O (stereo not drawn) [Compound 7f, 5′,7′-Dibromo-3H-spiro[benzo[g]furo[3,4-b]quinoline-11,3′-indoline]-1,2′,5,10(4H)-tetraone]
- IC50 ([1]; Homo sapiens, KB, 72 h): 1.99 ± 0.22 µM
- IC50 ([2]; Homo sapiens, A549, 72 h): 0.9 ± 0.09 µM
- IC50 ([3]; Homo sapiens, HepG2, 72 h): 3.28 ± 0.39 µM
- IC50 ([4]; Homo sapiens, MCF7, 72 h): 1.84 ± 0.17 µM
- fold lower cytotoxicity against Hek-293 cells than to A549 [5]: about 7 fold
- IC50 ([5]; Homo sapiens, HEK293, 72 h): 6.7 ± 0.57 µM
- % G0/G1 (A549 cells [7]; A549, 0.45 μM): 36.01%
- % G2/M (A549 cells [7]; A549, 0.45 μM): 13.49%
- % S (A549 cells [7]; A549, 0.45 μM): 47.96%
- % G0/G1 (A549 cells [7]; A549, 0.9 μM): 26.63%
- % G2/M (A549 cells [7]; A549, 0.9 μM): 4.17%
- % S (A549 cells [7]; A549, 0.9 μM): 67.93%
- % G0/G1 (A549 cells [7]; A549, 1.8 μM): 20.81%
- % G2/M (A549 cells [7]; A549, 1.8 μM): 13.61%
- % S (A549 cells [7]; A549, 1.8 μM): 63.88%
- % early apoptosis cells (Q2-4) (A549 cells [6]; A549, 0.45 μM): 1.76%
- % late apoptosis cells (Q2-2) (A549 cells [6]; A549, 0.45 μM): 1.26%
- % necrotic cells (Q2-1) (A549 cells [6]; A549, 0.45 μM): 0.64%
- % total apoptosis cells (A549 cells [6]; A549, 0.45 μM): 3.02%
- % early apoptosis cells (Q2-4) (A549 cells [6]; A549, 0.9 μM): 3.13%
- % late apoptosis cells (Q2-2) (A549 cells [6]; A549, 0.9 μM): 1.83%
- % necrotic cells (Q2-1) (A549 cells [6]; A549, 0.9 μM): 0.94%
- % early apoptosis cells (Q2-4) (A549 cells [6]; A549, 1.8 μM): 12.68%
- % late apoptosis cells (Q2-2) (A549 cells [6]; A549, 1.8 μM): 6.72%
- % necrotic cells (Q2-1) (A549 cells [6]; A549, 1.8 μM): 2.53%
- % total apoptosis cells (A549 cells [6]; A549, 1.8 μM): 19.4%

Molecule: O=C1OCC2=C1C1(C(=O)N(Cc3ccccc3)c3ccccc31)C1=C(N2)C(=O)c2ccccc2C1=O (stereo not drawn) [Compound 7h, 1′-Benzyl-3H-spiro[benzo[g]furo[3,4-b]quinoline-11,3′-indoline]-1,2′,5,10(4H)-tetraone]
- IC50 ([1]; Homo sapiens, KB, 72 h): 3.96 ± 0.34 µM
- IC50 ([2]; Homo sapiens, A549, 72 h): 1.71 ± 0.19 µM
- IC50 ([3]; Homo sapiens, HepG2, 72 h): 4.24 ± 0.38 µM
- IC50 ([4]; Homo sapiens, MCF7, 72 h): 3.73 ± 0.38 µM
- IC50 ([5]; Homo sapiens, HEK293, 72 h): 2.72 ± 0.19 µM

Molecule: O=C1OCC2=C1C1(C(=O)N(Cc3ccc(C(F)(F)F)cc3)c3ccccc31)C1=C(N2)C(=O)c2ccccc2C1=O (stereo not drawn) [Compound 7i, 1′-(4-(Trifluoromethyl)benzyl)-3H-spiro[benzo[g]furo[3,4-b]quinoline-11,3′-indoline]-1,2′,5,10(4H)-tetraone]
- IC50 ([1]; Homo sapiens, KB, 72 h): 4.65 ± 0.44 µM
- IC50 ([2]; Homo sapiens, A549, 72 h): 7.37 ± 0.83 µM
- IC50 ([3]; Homo sapiens, HepG2, 72 h): 4.5 ± 0.48 µM
- IC50 ([4]; Homo sapiens, MCF7, 72 h): 3.72 ± 0.35 µM
- IC50 ([5]; Homo sapiens, HEK293, 72 h): 4.04 ± 0.42 µM

Molecule: O=C1OCC2=C1C1(C(=O)N(Cc3ccc(Cl)cc3)c3ccccc31)C1=C(N2)C(=O)c2ccccc2C1=O (stereo not drawn) [Compound 7j, 1′-(4-Chlorobenzyl)-3H-spiro[benzo[g]furo[3,4-b]quinoline-11,3′-indoline]-1,2′,5,10(4H)-tetraone]
- IC50 ([1]; Homo sapiens, KB, 72 h): 5.6 ± 0.49 µM
- IC50 ([2]; Homo sapiens, A549, 72 h): 6.54 ± 0.69 µM
- IC50 ([3]; Homo sapiens, HepG2, 72 h): 5.78 ± 0.61 µM
- IC50 ([4]; Homo sapiens, MCF7, 72 h): 4.09 ± 0.41 µM
- IC50 ([5]; Homo sapiens, HEK293, 72 h): 10.3 ± 1.06 µM

Molecule: O=C1OCC2=C1C1(C(=O)N(Cc3ccc(Br)cc3F)c3ccccc31)C1=C(N2)C(=O)c2ccccc2C1=O (stereo not drawn) [Compound 7k, 1′-(4-Bromo-2-fluorobenzyl)-3H-spiro[benzo[g]furo[3,4-b]quinoline-11,3′-indoline]-1,2′,5,10(4H)-tetraone]
- IC50 ([1]; Homo sapiens, KB, 72 h): 27.3 ± 2.15 µM
- IC50 ([2]; Homo sapiens, A549, 72 h): 14 ± 1.59 µM
- IC50 ([3]; Homo sapiens, HepG2, 72 h): 20.9 ± 2.36 µM
- IC50 ([4]; Homo sapiens, MCF7, 72 h): 15.1 ± 1.59 µM
- IC50 ([5]; Homo sapiens, HEK293, 72 h): > 28 µM

Molecule: O=C1OCC2=C1C1(C(=O)N(Cc3ccc(C(F)(F)F)cc3)c3ccc(Cl)cc31)C1=C(N2)C(=O)c2ccccc2C1=O (stereo not drawn) [Compound 7l, 5′-Chloro-1′-(4-(trifluoromethyl)benzyl)-3H-spiro[benzo[g]furo[3,4-b]quinoline-11,3′-indoline]-1,2′,5,10(4H)-tetraone]
- IC50 ([1]; Homo sapiens, KB, 72 h): 17.8 ± 1.68 µM
- IC50 ([2]; Homo sapiens, A549, 72 h): 5.93 ± 0.64 µM
- IC50 ([3]; Homo sapiens, HepG2, 72 h): 15.1 ± 1.7 µM
- IC50 ([4]; Homo sapiens, MCF7, 72 h): 13.4 ± 1.23 µM
- IC50 ([5]; Homo sapiens, HEK293, 72 h): > 27.7 µM

Molecule: Cc1ccc2c(c1)N(Cc1ccc(Br)cc1F)C(=O)C21C2=C(COC2=O)NC2=C1C(=O)c1ccccc1C2=O (stereo not drawn) [Compound 7m, 1′-(4-Bromo-2-fluorobenzyl)-6′-methyl-3H-spiro[benzo[g]furo[3,4-b]quinoline-11,3′-indoline]-1,2′,5,10(4H)-tetraone]
- IC50 ([1]; Homo sapiens, KB, 72 h): 51.7 ± 1.78 µM
- IC50 ([2]; Homo sapiens, A549, 72 h): 13.3 ± 0.7 µM
- IC50 ([3]; Homo sapiens, HepG2, 72 h): 47.5 ± 2.15 µM
- IC50 ([4]; Homo sapiens, MCF7, 72 h): 19.9 ± 0.89 µM
- IC50 ([5]; Homo sapiens, HEK293, 72 h): > 65 µM

Molecule: O=C1OCC2=C1C1(C(=O)N(Cc3ccc(C(F)(F)F)cc3)c3cc(Br)c(Br)cc31)C1=C(N2)C(=O)c2ccccc2C1=O (stereo not drawn) [Compound 7n, 5′,6′-Dibromo-1′-(4-(trifluoromethyl)benzyl)-3H-spiro[benzo[g]furo[3,4-b]quinoline-11,3′-indoline]-1,2′,5,10(4H)-tetraone]
- IC50 ([1]; Homo sapiens, KB, 72 h): 4.36 ± 0.4 µM
- IC50 ([2]; Homo sapiens, A549, 72 h): 1.03 ± 0.13 µM
- IC50 ([3]; Homo sapiens, HepG2, 72 h): 6.74 ± 0.73 µM
- IC50 ([4]; Homo sapiens, MCF7, 72 h): 2.11 ± 0.24 µM
- fold lower cytotoxicity against Hek-293 cells than to A549 [5]: ~22 fold
- fold lower cytotoxicity against Hek-293 cells than to MCF7 ([5]; Hek-293 vs MCF7): about 11 fold
- IC50 ([5]; Homo sapiens, HEK293, 72 h): 22.9 ± 2.2 µM

Molecule: Cc1c2ccncc2c(C)c2c1[nH]c1ccccc12 [Ellipticine, reference compound]
- IC50 ([2]; Homo sapiens, A549, 72 h): 1.34 ± 0.08 µM
- IC50 ([3]; Homo sapiens, HepG2, 72 h): 2.07 ± 0.12 µM
- IC50 ([4]; Homo sapiens, MCF7, 72 h): 2.07 ± 0.16 µM
- IC50 ([5]; Homo sapiens, HEK293, 72 h): 5.64 ± 0.32 µM

— article PMC11774189 (RSC Advances, 2025)
